Here are results for 43 compounds from ChEMBL document CHEMBL1133733, “Anilides of (R)-trifluoro-2-hydroxy-2-methylpropionic acid as inhibitors of pyruvate dehydrogenase kinase” (J Med Chem, 2000).

The structures appear in SMILES notation. The source made the active and inactive calls.

Data set [1] addresses T1, Pyruvate dehydrogenase kinase (Rattus norvegicus) (UniProt Q63065+A6IPZ9+Q64536+O54937). The experiment in a line: In vivo percent of control lactate in 24 hr fasted rats at 100 umol/kg oral dose after 5 hours. Type of data set: functional, organism-based. The method in brief: (§1)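 Normal Sprague–Dawley rats, n = 6/group, fasted 24 h, then dosed orally (μmol/kg); blood lactate sampled at 2, 2.5 or 5 h postdose and expressed as percent of control; significance p < 0.05.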

The target in data set [2] is T1, Pyruvate dehydrogenase kinase (Rattus norvegicus). The data set is described as follows: In vivo percent of control lactate in 24 hr fasted rats at 100 umol/kg oral dose after 2.5 hours. Type of data set: functional, organism-based. A digest of the protocol: as §1
For data set [3] the target is unchanged. The experiment in a line: In vivo percent of control lactate in 24 hr fasted rats at 250 umol/kg oral dose. Type of data set: functional, organism-based. The method in brief:
as §1

The species named for the next data set is Homo sapiens. The experiment in a line: Effective concentration in human fibroblasts for increased oxidation of lactate. In kind it is functional, organism-based. The method in brief:
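Human fibroblasts incubated with [14C]lactate; PDH complex activation read as conversion of [14C]lactate to 14CO2 (modified Ofenstein assay); EC50 (μM ± standard error).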

In data set [4] the target is T1, Pyruvate dehydrogenase kinase (Rattus norvegicus). The experiment in a line: In vivo percent of control lactate in 24 hr fasted rats at 30 uM/kg oral dose. In kind it is functional, organism-based. The following applies: 30 umol/kg. The method in brief:
as §1

For data set [5] the target is unchanged. The experiment in a line: In vivo percent of control lactate in 24 hr fasted rats at 100 umol/kg oral dose. In kind it is functional, organism-based. The method in brief: as §1
For data set [6], the target named is Pyruvate dehydrogenase kinase (Homo sapiens) (UniProt Q15119+Q15120+Q16654+Q15118). The experiment in a line: In vitro inhibition of pyruvate dehydrogenase kinase (PDHK) in primary enzymatic assay; Inactive. Type of data set: protein assay. The note with it: Sus scrofa. A digest of the protocol:
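Primary high-throughput enzymatic assay of PDH kinase inhibition using commercial porcine PDH complex; IC50 reported as μM ± standard error.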

In data set [7] the target is T1, Pyruvate dehydrogenase kinase (Rattus norvegicus). The experiment in a line: In vivo percent of control lactate in 24 hr fasted rats at 300 umol/kg oral dose after 2.5 hours. Type of data set: functional, organism-based. The method in brief: as §1
Data set [8] in a line: Area Under Curve after oral dosing of 100 uM/Kg. Type of data set: ADME. The method in brief: (§2)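 Plasma levels of parent drug profiled in rats after a single oral dose; t1/2, AUC (0–8 h), Tmax and Cmax derived from the plasma concentration–time profile.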
The nature of data set [9]: Half-life after oral administration (100 uM/Kg). In kind it is ADME, organism-based. The note with it: in vivo. The method in brief:
as §2

A short description of data set [10]: Cmax after oral dosing of 100 umol/Kg. In kind it is ADME, organism-based. The note with it: in vivo. The arrangement: dose 100 umol/Kg, route oral. A digest of the protocol:
as §2

Data set [11] in a line: Tmax after oral dosing of 100 uM/Kg. The note with it: in vivo. In kind it is ADME, organism-based. A digest of the protocol: as §2
Data set [12] has as its target T1, Pyruvate dehydrogenase kinase (Rattus norvegicus). The data set is described as follows: In vivo percent of control lactate in 24 hr fasted rats at 30 uM/kg oral dose after 2.5 hours. In kind it is functional, organism-based. The method in brief: as §1
Data set [13] has the same target. The data set is described as follows: In vivo percent of control lactate in 24 hr fasted rats at 10 uM/kg oral dose after 2.5 hours. Type of data set: functional, organism-based. A digest of the protocol:
as §1

Data set [14] shares this target. The data set is described as follows: In vivo percent of control lactate in 24 hr fasted rats at 30 uM/kg oral dose after 5 hours. In kind it is functional, organism-based. A digest of the protocol: as §1
For data set [15] the target is unchanged. The data set is described as follows: In vivo percent of control lactate in 24 hr fasted rats at 300 umol/kg oral dose after 5 hours. Type of data set: functional, organism-based. A digest of the protocol: as §1

Regarding `C[C@@](O)(C(=O)Nc1ccc(S(=O)(=O)NCc2ccccn2)cc1Cl)C(F)(F)F`, the Control in data set [1] was determined as 84%; in data set [2], 64%.

As to `C[C@@](O)(C(=O)Nc1ccc(S(=O)(=O)NCCN2CCOCC2)cc1Cl)C(F)(F)F`, the Control in [1] is 84%; in data set [2], 71%.

Compound `C[C@@](O)(C(=O)Nc1ccc(S(C)(=O)=O)cc1Cl)C(F)(F)F` had a Control in data set [3] of 65%. As to `CC(O)(C(=O)Nc1ccccc1Cl)C(F)(F)F` (stereo unspecified), a half-maximal effect in the data set listed under Homo sapiens (EC50) was put at 5.4 µM. `CN(CCCO)C(=O)c1ccc(NC(=O)[C@@](C)(O)C(F)(F)F)c(Cl)c1` displayed a Control in data set [4] of 114%. For `C[C@@](O)(C(=O)Nc1ccc(C(=O)N2CCN(c3ccccn3)CC2)cc1Cl)C(F)(F)F`, in data set [5], the Control was determined as 63%. In the case of `CC(O)(C(=O)Nc1ccc(C(=O)c2ccccc2)cc1Cl)C(F)(F)F` (stereo unspecified), in the data set filed under Homo sapiens, the EC50 (as a rule, the concentration that produces a half-maximal response) was 30 µM. That is a double-digit micromolar value. Take `CC(O)(C(=O)Nc1ccccc1-c1ccccc1)C(F)(F)F` (stereo unspecified): the NA entry in data set [6] is “inactive”. With `C[C@@](O)(C(=O)Nc1ccc(C(=O)N2CCOCC2)cc1Cl)C(F)(F)F`, in data set [5], the Control came out at 64%. As to `CC(O)(C(=O)Nc1ccc(C#N)cc1Cl)C(F)(F)F` (stereo unspecified), in [3], the Control was found to be 78%. Take `C[C@@](O)(C(=O)Nc1ccc(S(=O)(=O)N2CCC(N)C2)cc1Cl)C(F)(F)F` (stereo partly specified): the Control in [1] came to 70%; in data set [2] it was 82%. In the data set filed under Homo sapiens, `COc1ccc(NC(=O)C(C)(O)C(F)(F)F)cc1` (stereo unspecified) showed an EC50 of 43.1 µM. In other words, the double-digit micromolar range.

Turning to `CC(O)(C(=O)Nc1cc(C(=O)c2ccccc2)ccc1Cl)C(F)(F)F` (stereo unspecified), the NA entry in data set [6] was “inactive”. Compound `C[C@@](O)(C(=O)Nc1ccc(S(=O)(=O)N2CCNCC2)cc1Cl)C(F)(F)F` yielded a Control in data set [7] of 77%. For `CC(O)(C(=O)Nc1cccc(C(=O)O)c1Cl)C(F)(F)F` (stereo unspecified), in [8], the AUC (commonly concentration integrated over time) came out at 143 µM·h. Besides, the half-life (as a rule, the time needed for the level to fall by half in the phase considered) in data set [9] is 4.6 h. Further, in data set [10], the peak concentration (Cmax) (commonly the highest concentration seen after dosing) came out at 87.3 µM. In addition, the Tmax (usually the time at which the peak concentration occurs) in [11] was 0.5 h. `CC(C)CNS(=O)(=O)c1ccc(NC(=O)[C@@](C)(O)C(F)(F)F)c(Cl)c1`: the Control in [1] was 60%; in data set [12] it was 83%; in [13] it was 100%; in data set [2] it was 69%.

Compound `CC(=O)c1ccccc1NC(=O)C(C)(O)C(F)(F)F` (stereo unspecified) had an EC50 in the data set filed under Homo sapiens of 14 µM. That is a double-digit micromolar value. Consider `C[C@@](O)(C(=O)Nc1ccc(S(=O)(=O)NCCc2ccc(F)cc2)cc1Cl)C(F)(F)F`, for which the Control worked out at 69% in data set [1] and 124% in data set [2].

Turning to `C[C@@](O)(C(=O)Nc1ccc(C(=O)N[C@@H](Cc2ccccc2)C(=O)[O-])cc1Cl)C(F)(F)F.[Na+]`, the Control in data set [5] came to 115%. In turn, `CC(O)(C(=O)Nc1cccc(C(=O)c2ccccc2)c1)C(F)(F)F` (stereo unspecified) registered a 50% effective concentration (EC50) in the data set listed under Homo sapiens of 10 µM. Turning to `CC(O)(C(=O)Nc1cc(C(=O)O)ccc1Cl)C(F)(F)F` (stereo unspecified), the NA result in [6] is “inactive”.

As for `C=CCNS(=O)(=O)c1ccc(NC(=O)[C@@](C)(O)C(F)(F)F)c(Cl)c1`, the Control came to 62% in [1] and 76% in [2]. On to `C[C@@](O)(C(=O)Nc1ccc(S(=O)(=O)NCCCN2CCCC2=O)cc1Cl)C(F)(F)F`, for which the Control turned out to be 52% in [1], 87% in data set [12], 66% in data set [14] and 51% in data set [2]. In turn, `CC(O)(C(=O)Nc1ccc(C(=O)N2CCCCC2)cc1Cl)C(F)(F)F` (stereo unspecified) displayed an EC50 in the data set filed under Homo sapiens of 0.71 µM. In other words, the sub-micromolar range. Consider `CC(O)(C(=O)Nc1cccc(C(F)(F)F)c1)C(F)(F)F` (stereo unspecified), for which, in [6], the NA entry is “inactive”. Compound `C[C@@](O)(C(=O)Nc1ccc(C(=O)NCCCCCC(=O)[O-])cc1Cl)C(F)(F)F.[Na+]` showed a Control in [5] of 94%. Consider `C[C@@](O)(C(=O)Nc1ccc(C(=O)N[C@@H](Cc2ccc(-c3ccccc3)cc2)C(=O)O)cc1Cl)C(F)(F)F`, for which the Control in data set [4] stood at 101%. For `COc1ccc(Cl)c(NC(=O)C(C)(O)C(F)(F)F)c1` (stereo unspecified), the NA result in [6] is “inactive”. On to `CCOCCCNS(=O)(=O)c1ccc(NC(=O)[C@@](C)(O)C(F)(F)F)c(Cl)c1`, for which the results for the Control in [1] and in data set [2] were 70% and 72%, respectively.

Take `C[C@@](O)(C(=O)Nc1ccc(C(=O)O)cc1Cl)C(F)(F)F`: the EC50 in the data set filed under Homo sapiens amounted to 1.4 µM. In other words, the single-digit micromolar range. `CCCCCCNC(=O)c1ccc(Cl)c(NC(=O)C(C)(O)C(F)(F)F)c1` (stereo unspecified): in data set [6], the NA result was “inactive”. For `C[C@@](O)(C(=O)Nc1ccc(C(=O)NCCCO)cc1Cl)C(F)(F)F`, in data set [5], the Control was determined as 88%. Compound `C[C@@H](C(=O)[O-])N(C)C(=O)c1ccc(NC(=O)[C@@](C)(O)C(F)(F)F)c(Cl)c1.[Na+]` registered a Control in [4] of 94%. `CCCCCCNC(=O)c1ccc(NC(=O)C(C)(O)C(F)(F)F)c(Cl)c1` (stereo unspecified): the response in the data set listed under Homo sapiens was half-maximal at 5.5 µM (EC50). For `CC(O)(C(=O)Nc1cc(C(=O)N2CCCCC2)ccc1Cl)C(F)(F)F` (stereo unspecified), in [6], the NA entry is “inactive”. With `COC(=O)[C@H](Cc1c[nH]c2ccccc12)N(C)C(=O)c1ccc(NC(=O)[C@@](C)(O)C(F)(F)F)c(Cl)c1`, the Control in [4] came out at 102%. `CC(C)[C@@H](C(=O)[O-])N(C)C(=O)c1ccc(NC(=O)[C@@](C)(O)C(F)(F)F)c(Cl)c1.[Na+]` gave a Control in [4] of 87%. In the data set filed under Homo sapiens, `COC(=O)c1cccc(NC(=O)C(C)(O)C(F)(F)F)c1Cl` (stereo unspecified) gave an EC50 of 13.8 µM. Turning to `Cc1cccc(C)c1NC(=O)C(C)(O)C(F)(F)F` (stereo unspecified), the NA result in data set [6] was “inactive”. On the same count and under the same terms, with `COC(=O)c1ccc(Cl)c(NC(=O)C(C)(O)C(F)(F)F)c1` (stereo unspecified) the entry was “inactive”. With `C[C@@](O)(C(=O)Nc1ccc(C(=O)N[C@@H](CCc2ccccc2)C(=O)O)cc1Cl)C(F)(F)F`, the Control in [4] came out at 97%. In the data set listed under Homo sapiens, `CC(O)(C(=O)Nc1cccc(C(=O)c2ccccc2)c1Cl)C(F)(F)F` (stereo unspecified) yielded an EC50 of 11 µM. As to `CC(C)CNS(=O)(=O)c1ccc(NC(=O)C(C)(C)O)c(Cl)c1`, the Control in data set [1] was determined as 95%; in [7] it was 69%; in [15], 76%; in data set [2], 101%.
